# Where no end group is shown, it is not given here. [ ]: non-standard residue; d: D form. pS = N[C@@H](COP(=O)(O)O)C(=O)O
# T1: biotinylated GlialCAM_(AA370–389 pSer376) peptide (human) (UniProt Q14CZ8)
# T1 sequence (peptide): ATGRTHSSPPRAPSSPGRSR
# T2: biotinylated GlialCAM_(AA370–389 pSer376 pSer377) peptide (human) (UniProt Q14CZ8)
# T2 sequence (peptide): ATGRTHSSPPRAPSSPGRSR
# T3: EBNA1_(AA386–405) 20mer peptide (Epstein-Barr virus)
# T3 chain: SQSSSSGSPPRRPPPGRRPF
# T4: biotinylated EBNA1_(AA386–405) peptide (Epstein-Barr virus, sequence as B95-8)
# T4 chain: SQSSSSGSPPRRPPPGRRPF
# T5: biotinylated native GlialCAM_(AA370–389) peptide (Homo sapiens, UniProt Q14CZ8)
# T5 chain: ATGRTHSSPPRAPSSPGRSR
# B1: mAb MS39p2w174 (antibody, V domains shown)
# VH: QVQLVESGGGLVKPGGSLRLSCVSSGFTFSNYWMSWVRQAPGGGLEWVANINQDGSEKYYVDSVKGRFTSSRDNTKNSLFLQLNSLRAEDTGIYYCTRDPPYFDNWGQGTLVTVSS
# VL: DVVLTQSPLSLPVILGQPASISCRSSQSLVYSDGRTYLNWFQQRPGQSPRRLIYKISKRDSGVPERFSGSGSGTDFTLEISRVEAEDVGIYYCMQGSHWPVTFGQGTKVEIK
# B2: GlialCAM protein (bio-layer interferometry) (natural protein)
# chain: VNITSPVRLIHGTVGKSALLSVQYSSTSSDRPVVKWQLKRDKPVTVVQSIGTEVIGTLRPDYRDRIRLFENGSLLLSDLQLADEGTYEVEISITDDTFTGEKTINLTVDVPISRPQVLVASTTVLELSEAFTLNCSHENGTKPSYTWLKDGKPLLNDSRMLLSPDQKVLTITRVLMEDDDLYSCMVENPISQGRSLPVKITVYRRSSLYIILSTGGIFLLVTLVTVCACWKPSKRKQKKLEKQNSLEYMDQNDDRLKPEADTLPRSGEQERKNPMALYILKDKDSPETEENPAPEPRSATEPGPPGYSVSPAVPGRSPGLPIRSARRYPRSPARSPATGRTHSSPPRAPSSPGRSRSASRTLRTAGVHIIREQDEAGPVEISA
# Experiments:
# [1] = test system: plasma antibody reactivity against EBNA1AA386–405; assay: Plasma ELISA with blocking of plasma IgG; assay type: binding, human; details: blocking peptide 10 μg/ml, 2 h RT; nine high-reactivity MS samples
# Outline: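 384-well plates are coated overnight at 4°C with recombinant Protein G (2μg/ml) and washed 6x with PBST. Plasma (1:100) is bound overnight at 4°C, washed again, then blocked 2 h at RT with 10μg/ml peptide (scrambled control, EBNA1 AA386–405 or GlialCAM AA370–389 pSer376). Read-out is OD 450 nm normalized to the unblocked sample, with quadruplicate wells.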
# [2] = test system: splenocytes and lymph node cells; assay: T cell proliferation by 3H-thymidine incorporation; assay type: cell-based, mouse; details: cells pooled from n=10 immunized mice
# GlialCAM ICD = assay: Mouse plasma IgG ELISA against GlialCAM ICD; assay type: in vivo, SJL/J mice; details: immunized mice, plasma 1:100
# [3] = test system: mouse splenocytes and lymph node cells; assay: Cytokine ELISA in cell culture supernatant; assay type: cell-based; details: cells of immunized mice re-stimulated with peptide
# [4] = test system: experimental autoimmune encephalomyelitis (EAE); assay: EAE after peptide immunization; assay type: in vivo, SJL/J mice; details: spinal cord histology, day 50; vs. scrambled peptide
# EBNA1AA386–405 = assay: Mouse plasma IgG ELISA against EBNA1 peptide; assay type: in vivo, SJL/J mice; details: immunized mice, plasma 1:100
# [5] = target: T1, biotinylated GlialCAM_(AA370–389 pSer376) peptide (human); assay: BLI
# [6] = target: T2, biotinylated GlialCAM_(AA370–389 pSer376 pSer377) peptide (human); assay: BLI
# [7] = target: T3, EBNA1_(AA386–405) 20mer peptide; assay: ELISA
# [8] = target: GlialCAM protein (bio-layer interferometry) (Homo sapiens, UniProt Q14CZ8); assay: BLI
# [9] = target: T4, biotinylated EBNA1_(AA386–405) peptide; assay: BLI
# [10] = target: EBNA1 full-length protein AA1–641 (Epstein-Barr virus, strain ; …, UniProt P03211); assay: BLI
# [11] = target: T5, biotinylated native …; assay: BLI
# [12] = target: actin filament associated protein 1 (AFAP1) on the HuProt microarray (Homo sapiens (Human)., UniProt Q8N556); assay: peptide or protein array
# [13] = target: unmutated ancestor of MS39p2w174 (germline) (human); assay: BLI
# Chain of actin filament associated protein 1 (AFAP1) on the HuProt microarray (Q8N556 whole entry): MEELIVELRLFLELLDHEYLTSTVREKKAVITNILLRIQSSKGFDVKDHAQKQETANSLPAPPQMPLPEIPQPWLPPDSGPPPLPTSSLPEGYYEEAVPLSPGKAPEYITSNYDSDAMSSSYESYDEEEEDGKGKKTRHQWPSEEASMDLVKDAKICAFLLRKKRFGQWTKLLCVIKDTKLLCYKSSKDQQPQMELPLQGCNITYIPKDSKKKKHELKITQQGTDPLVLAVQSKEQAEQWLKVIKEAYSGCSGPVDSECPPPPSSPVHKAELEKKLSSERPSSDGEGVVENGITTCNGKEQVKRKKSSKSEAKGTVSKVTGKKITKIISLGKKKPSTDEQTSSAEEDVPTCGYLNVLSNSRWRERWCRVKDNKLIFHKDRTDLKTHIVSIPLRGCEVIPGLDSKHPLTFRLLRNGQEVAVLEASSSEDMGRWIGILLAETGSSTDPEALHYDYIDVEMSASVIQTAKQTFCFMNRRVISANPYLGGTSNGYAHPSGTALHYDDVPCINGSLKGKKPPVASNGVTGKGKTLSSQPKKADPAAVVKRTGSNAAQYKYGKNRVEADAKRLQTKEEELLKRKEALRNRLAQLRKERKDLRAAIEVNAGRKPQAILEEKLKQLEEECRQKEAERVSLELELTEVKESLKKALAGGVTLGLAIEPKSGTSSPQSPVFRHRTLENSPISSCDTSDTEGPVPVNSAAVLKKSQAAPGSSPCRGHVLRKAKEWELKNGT
# Chain of EBNA1 full-length protein AA1–641 (P03211 whole entry, the tested form may be a part): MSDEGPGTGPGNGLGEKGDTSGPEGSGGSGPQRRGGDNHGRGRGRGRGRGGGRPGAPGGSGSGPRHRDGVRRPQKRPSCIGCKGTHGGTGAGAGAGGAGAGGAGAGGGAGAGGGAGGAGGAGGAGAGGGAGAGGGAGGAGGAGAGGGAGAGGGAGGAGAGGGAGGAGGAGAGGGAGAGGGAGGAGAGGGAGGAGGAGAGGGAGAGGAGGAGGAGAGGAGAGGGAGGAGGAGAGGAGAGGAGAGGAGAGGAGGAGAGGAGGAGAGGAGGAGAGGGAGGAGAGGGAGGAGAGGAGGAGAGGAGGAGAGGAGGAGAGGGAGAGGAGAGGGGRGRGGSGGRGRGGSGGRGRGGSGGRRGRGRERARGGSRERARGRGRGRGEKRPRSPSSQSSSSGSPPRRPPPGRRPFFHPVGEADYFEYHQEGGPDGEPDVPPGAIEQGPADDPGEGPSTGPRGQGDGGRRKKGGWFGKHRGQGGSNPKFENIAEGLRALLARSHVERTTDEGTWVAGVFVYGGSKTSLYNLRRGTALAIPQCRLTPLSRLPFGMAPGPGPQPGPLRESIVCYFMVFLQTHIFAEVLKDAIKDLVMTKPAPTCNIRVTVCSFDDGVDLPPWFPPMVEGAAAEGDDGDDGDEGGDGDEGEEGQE
molecule,measurement,setting,value
GlialCAMAA370–389 pSer376: GlialCAM 20mer peptide phosphorylated at Ser376 (ATGRTH[pS]SPPRAPSSPGRSR),blocking of anti-EBNA1AA386–405 plasma reactivity,[1],inhibition
SQSSSSGSPPRRPPPGRRPF [EBNA1AA386–405],CD4+ T cell response,[2],strong CD4+ T cell response
same,plasma IgG response to GlialCAM ICD,GlialCAM ICD,robust antibody responses
same,IL-17 secretion,[3],suppressed
same,"secretion of IFN-γ, TNF, IL-12, IL-6 and IL-10",[3],stimulated the secretion
same,CNS immune cell infiltration (H&E),[4],enhanced CNS immune cell infiltration
same,demyelination (Luxol Fast Blue),[4],enhanced
same,plasma IgG response to EBNA1AA386–405,EBNA1AA386–405,robust antibody responses
B1,Kd,[5],6.1 nM
same,Kd,[6],3.73 nM
same,binding result,[7],binds
same,Kd,[8],0.19 nM
same,Kd,[9],2.67 nM
same,Kd,[10],1.99 nM
same,Kd,[11],302 nM
same,binding result,[12],binds
B2,Kd,[13],10.5 nM
